Reference: ChEMBL document CHEMBL1126768, “A mechanism-based inactivation study of neutral endopeptidase 24.11” (J Med Chem, 1993)

Tests used:
[1] = target: T1, Neprilysin (Homo sapiens, UniProt P08473); test: Inhibition constant determined for neutral endopeptidase (NEP)
Method in brief: (§1)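 Reversible inhibition of recombinant human NEP (0.5 μM final), tested with inactivator at 1–50 μM in 50 mM HEPES pH 7.4 plus 5% p-dioxane. DAGNPG substrate was used at 100 and 500 μM. NEP was added last and activity was read immediately by continuous fluorescence (ex 342, em 562 nm).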

[2] = target: T2, Angiotensin-converting enzyme (Rattus norvegicus, UniProt P47820); test: Inhibition constant determined for angiotensin converting enzyme (ACE)
T2 sequence (P47820 whole entry): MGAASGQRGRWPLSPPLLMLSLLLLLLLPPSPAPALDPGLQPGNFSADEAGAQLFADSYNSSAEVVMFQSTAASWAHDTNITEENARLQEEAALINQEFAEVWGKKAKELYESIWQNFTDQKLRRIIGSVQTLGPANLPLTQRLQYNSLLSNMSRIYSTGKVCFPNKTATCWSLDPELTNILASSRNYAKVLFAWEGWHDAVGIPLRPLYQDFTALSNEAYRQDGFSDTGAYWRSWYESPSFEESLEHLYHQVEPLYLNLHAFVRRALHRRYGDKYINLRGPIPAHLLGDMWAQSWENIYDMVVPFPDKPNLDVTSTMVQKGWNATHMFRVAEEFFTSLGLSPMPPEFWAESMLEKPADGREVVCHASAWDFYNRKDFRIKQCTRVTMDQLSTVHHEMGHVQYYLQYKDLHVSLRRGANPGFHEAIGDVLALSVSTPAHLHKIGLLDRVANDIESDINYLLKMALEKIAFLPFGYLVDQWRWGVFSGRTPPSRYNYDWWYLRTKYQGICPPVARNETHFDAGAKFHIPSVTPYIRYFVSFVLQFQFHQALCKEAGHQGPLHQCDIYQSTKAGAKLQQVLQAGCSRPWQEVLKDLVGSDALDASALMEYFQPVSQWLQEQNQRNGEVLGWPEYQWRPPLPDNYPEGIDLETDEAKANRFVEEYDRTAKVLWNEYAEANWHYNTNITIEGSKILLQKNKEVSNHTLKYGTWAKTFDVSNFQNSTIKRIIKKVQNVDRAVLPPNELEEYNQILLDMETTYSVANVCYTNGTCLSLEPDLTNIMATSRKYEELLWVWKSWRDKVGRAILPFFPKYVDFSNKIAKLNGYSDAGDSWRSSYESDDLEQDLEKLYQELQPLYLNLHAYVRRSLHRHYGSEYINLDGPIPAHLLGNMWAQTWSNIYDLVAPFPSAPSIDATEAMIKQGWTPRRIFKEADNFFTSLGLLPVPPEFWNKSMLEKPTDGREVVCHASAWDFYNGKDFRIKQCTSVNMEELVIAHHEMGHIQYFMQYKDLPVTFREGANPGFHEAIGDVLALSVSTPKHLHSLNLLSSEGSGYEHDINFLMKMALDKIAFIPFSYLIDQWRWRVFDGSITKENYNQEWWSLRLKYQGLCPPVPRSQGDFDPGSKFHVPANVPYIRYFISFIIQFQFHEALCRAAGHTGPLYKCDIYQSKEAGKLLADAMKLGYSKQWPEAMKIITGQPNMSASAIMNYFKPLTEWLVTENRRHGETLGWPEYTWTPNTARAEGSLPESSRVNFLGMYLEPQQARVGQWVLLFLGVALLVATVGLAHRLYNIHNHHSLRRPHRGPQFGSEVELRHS

[3] = target: T2, Angiotensin-converting enzyme; test: Inhibition constant determined for Angiotensin I converting enzyme
[4] = target: T1, Neprilysin; test: Inhibition constant determined for Neutral endopeptidase (NEP); method in brief: as §1

T1 sequence (P08473 whole entry): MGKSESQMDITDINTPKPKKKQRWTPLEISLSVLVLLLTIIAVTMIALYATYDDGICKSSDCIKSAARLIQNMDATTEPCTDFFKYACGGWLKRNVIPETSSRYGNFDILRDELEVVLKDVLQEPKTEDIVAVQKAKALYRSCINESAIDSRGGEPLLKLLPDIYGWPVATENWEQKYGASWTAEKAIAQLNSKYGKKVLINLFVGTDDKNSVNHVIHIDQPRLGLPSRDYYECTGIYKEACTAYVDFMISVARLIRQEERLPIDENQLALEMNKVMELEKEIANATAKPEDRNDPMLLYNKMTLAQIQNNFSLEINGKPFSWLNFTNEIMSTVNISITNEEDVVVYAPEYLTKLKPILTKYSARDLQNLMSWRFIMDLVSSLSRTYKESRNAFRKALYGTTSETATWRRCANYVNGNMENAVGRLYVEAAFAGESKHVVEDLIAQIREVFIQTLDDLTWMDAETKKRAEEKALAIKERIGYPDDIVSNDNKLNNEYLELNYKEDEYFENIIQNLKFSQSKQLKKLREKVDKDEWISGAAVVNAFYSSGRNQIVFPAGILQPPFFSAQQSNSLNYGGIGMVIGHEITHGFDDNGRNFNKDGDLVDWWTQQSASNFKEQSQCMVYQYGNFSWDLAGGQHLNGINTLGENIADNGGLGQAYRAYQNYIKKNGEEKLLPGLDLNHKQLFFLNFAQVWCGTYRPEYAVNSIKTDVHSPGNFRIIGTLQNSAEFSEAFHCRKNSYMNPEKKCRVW

## N#CCC(=O)CC(Cc1ccccc1)C(=O)NC(Cc1ccccc1)C(=O)O (centres undefined)
[1]
  Ki: 14 µM
[2]
  Ki: > 10000 µM

## N#CCC(=O)NC(Cc1ccccc1)C(=O)NC(Cc1ccccc1)C(=O)O (centres undefined)
[3]
  Ki: 65 µM
[4]
  Ki: 17 µM
